As a reminder, the IC50 is the concentration needed to halve the response being measured. Low values mean inhibition by little substance, high ones a need for much substance.

The target of one assay is Cathepsin B (Homo sapiens, UniProt P07858). The experiment in a line: Inhibition of human liver Cathepsin B using Z-Arg-Arg-aminomethylcoumarin as substrate incubated for 5 mins prior to substrate addition measured for 5 mins by fluorometric analysis. In short, it runs like this:
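Assay run with 2% DMSO in the well and a five-minute pre-incubation before substrate. Substrate was used at 60 µM. Activity is reported as IC₅₀ (nM).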

The next assay has as its target Procathepsin L (Homo sapiens, UniProt P07711). The assay is described as follows: Inhibition of human liver Cathepsin L using Z-Phe-Arg-aminomethylcoumarin as substrate incubated for 5 mins prior to substrate addition measured for 5 mins by fluorometric analysis. The method, boiled down: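 Assay run with 2% DMSO in the well and a five-minute pre-incubation before substrate. Substrate was used at 50 µM. Activity is reported as IC₅₀ (nM).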

The species entered for a further assay is Homo sapiens. The experiment in a line: Selectivity ratio of IC50 for human liver Cathepsin B to IC50 for human liver Cathepsin L.

Chain of Procathepsin L (P07711 whole entry): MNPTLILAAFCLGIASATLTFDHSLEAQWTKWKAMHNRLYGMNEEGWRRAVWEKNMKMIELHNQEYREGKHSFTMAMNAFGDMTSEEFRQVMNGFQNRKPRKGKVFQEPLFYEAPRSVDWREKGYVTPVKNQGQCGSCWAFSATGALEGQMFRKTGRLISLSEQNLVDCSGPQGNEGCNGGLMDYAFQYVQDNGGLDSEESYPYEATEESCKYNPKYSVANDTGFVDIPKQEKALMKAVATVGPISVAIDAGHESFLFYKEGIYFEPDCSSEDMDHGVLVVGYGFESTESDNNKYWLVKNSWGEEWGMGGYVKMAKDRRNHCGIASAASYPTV

`CS(=O)(=O)c1ccc2c(c1)/C(=N/NC(N)=S)CCS2(=O)=O`: the half-maximal inhibitory concentration (IC50) at Cathepsin B and against Procathepsin L was above 10 µM each time.

For `CC(=O)N1CC/C(=N\NC(N)=S)c2ccccc21`, the IC50 on Cathepsin B and against Procathepsin L was above 10 µM each time.

As to `NC(=S)N/N=C1\CCNc2ccc([N+](=O)[O-])cc21`, the IC50 on Cathepsin B is above 10 µM; on Procathepsin L, 0.449 µM. For the same molecule, the Ratio IC50 in the assay filed under Homo sapiens is above 20.

Take `N=C(N)N/N=C1\CCSc2ccc([N+](=O)[O-])cc21`: the IC50 against Cathepsin B and against Procathepsin L was above 10 µM each time.

`NC(=S)N/N=C1\CCCS(=O)(=O)c2ccc([N+](=O)[O-])cc21`: the IC50 at Cathepsin B and against Procathepsin L was above 10 µM in each case.

Turning to `N=C(N)N/N=C1\CCS(=O)(=O)c2ccc([N+](=O)[O-])cc21`, the IC50 against Cathepsin B and against Procathepsin L was above 10 µM throughout.

For `NC(=S)N/N=C1\CC(Nc2ccccc2)c2ccc(Br)cc21` (configuration not stated), the IC50 against Cathepsin B and on Procathepsin L was above 10 µM in each case.

On to `NC(=S)N/N=C1\CCN([N+](=O)[O-])c2ccc([N+](=O)[O-])cc21`, for which the results for the IC50 on Cathepsin B and against Procathepsin L were above 10 µM and 0.228 µM, respectively. The Ratio IC50 in the assay filed under Homo sapiens was above 20.

Turning to `NC(=S)NN=C1c2cc([N+](=O)[O-])ccc2-c2ccc([N+](=O)[O-])cc21`, the IC50 against Cathepsin B and against Procathepsin L was above 10 µM throughout.

`NC(=S)N/N=C1\CCCSc2cc(F)c(F)cc21`: the values for the IC50 at Cathepsin B and at Procathepsin L were above 10 µM and at least 10 µM, respectively.

For `COc1ccc2c(c1)CCC/C2=N\NC(N)=S`, the IC50 against Cathepsin B and against Procathepsin L was above 10 µM throughout.

For `CN1CC/C(=N\NC(N)=S)c2cc(Br)ccc21`, the IC50 at Cathepsin B and on Procathepsin L was above 10 µM in each case.

Consider `NC(=S)N/N=C1\CCCS(=O)(=O)c2cc(F)c(F)cc21`, for which the IC50 at Cathepsin B and at Procathepsin L was above 10 µM in each case.

With `NC(=S)N/N=C1\CCN([N+](=O)[O-])c2ccccc21`, the IC50 against Cathepsin B and on Procathepsin L was above 10 µM each time.

As to `NC(=S)N/N=C1\CCOc2ccc(Cl)cc21`, the IC50 at Cathepsin B is above 10 µM; against Procathepsin L it was 0.369 µM. Further, the Ratio IC50 in the assay listed under Homo sapiens is above 20.

With `NC(=S)N/N=C1\CCc2ccccc2C1`, the IC50 against Cathepsin B and at Procathepsin L was above 10 µM each time.

`NC(=S)N/N=C1\CCc2ccc(Br)cc21`: the IC50 at Cathepsin B and at Procathepsin L was above 10 µM each time.

With `NC(=S)N/N=C1\CCCc2c(O)cccc21`, the IC50 against Cathepsin B and against Procathepsin L was above 10 µM each time.

As for `COc1cccc2c1CCC/C2=N\NC(N)=S`, the IC50 against Cathepsin B and at Procathepsin L was above 10 µM throughout.

In the case of `NC(=S)N/N=C1\CCNc2ccc(Br)cc21`, the figures for the IC50 on Cathepsin B and against Procathepsin L were above 10 µM and 0.164 µM, respectively. The Ratio IC50 in the assay filed under Homo sapiens was above 20.

Consider `NC(=S)N/N=C1\CCCc2cc(N)ccc21`, for which the IC50 against Cathepsin B and on Procathepsin L was above 10 µM each time.

As for `NC(=S)N/N=C1\CCNc2c(Cc3ccccc3)cccc21`, the half-inhibitory concentration (IC50) on Cathepsin B and at Procathepsin L was above 10 µM each time.

`NC(=S)N/N=C1\CCNc2c1cc([N+](=O)[O-])cc2[N+](=O)[O-]`: the IC50 against Cathepsin B was above 10 µM; against Procathepsin L it was 0.338 µM. Moreover, the Ratio IC50 in the assay listed under Homo sapiens is above 20.

Regarding `NC(=S)N/N=C1\CCCCc2ccccc21`, the IC50 on Cathepsin B and against Procathepsin L was above 10 µM each time.

With `NC(=S)N/N=C1\CCS(=O)(=O)c2ccc(N)cc21`, the half-inhibitory concentration (IC50) at Cathepsin B and against Procathepsin L was above 10 µM in each case.

With `NC(=S)N/N=C1\CC[S+]([O-])c2ccc([N+](=O)[O-])cc21` (configuration not stated), the half-inhibitory concentration (IC50) was above 10 µM on Cathepsin B and 1.74 µM on Procathepsin L. In the assay filed under Homo sapiens, the Ratio IC50 is above 5.7.

In the case of `NC(=S)N/N=C1\CC(c2ccccc2)Oc2ccccc21` (configuration not stated), the IC50 against Cathepsin B and at Procathepsin L was above 10 µM in each case.

For the molecule `NC(=S)N/N=C1\CCCSc2ccc([N+](=O)[O-])cc21`, the IC50 was above 10 µM against Cathepsin B and 0.658 µM against Procathepsin L. In addition, the Ratio IC50 in the assay filed under Homo sapiens was above 15.2.

Consider `COc1ccc2c(c1)/C(=N/NC(N)=S)CCC2`, for which the IC50 on Cathepsin B and at Procathepsin L was above 10 µM in each case.

Take `NC(=S)N/N=C1\CCNc2ccccc21`: the IC50 at Cathepsin B and against Procathepsin L was above 10 µM in each case.

Source of the values: ChEMBL document CHEMBL2375278, “Small-molecule inhibitors of cathepsin L incorporating functionalized ring-fused molecular frameworks” (Bioorg Med Chem Lett, 2013).
